Tests used:
Trypanosoma cruzi [1] = experiment: Antiparasitic activity against nifurtimox-sensitive amastigote stage of Trypanosoma cruzi tulahuen CL2 infected in human MRC5 cells; format: functional, organism-based
[2] = Selectivity index, ratio of IC50 for human MRC5 cells to IC50 for nifurtimox-sensitive amastigote stage of Trypanosoma cruzi tulahuen CL2 infected in human MRC5 cells; format: toxicity, cell-based; settings: read-out: Ratio IC50
[3] = system: Trypanosoma brucei rhodesiense; experiment: Antiparasitic activity against suramin-sensitive trypomastigote stage of Trypanosoma brucei rhodesiense squib-427 infected in human MRC5 cells after 4 days by Alamar blue staining based fluorimetric analysis; format: functional, organism-based; settings: squib-427, 96 h
Leishmania infantum = experiment: Antiparasitic activity against amastigote stage of Leishmania infantum MHOM/MA-BE/67 infected in mouse peritoneal macrophages after 5 days by Giemsa staining based microscopic analysis; format: functional, organism-based; settings: MHOM/MA-BE/67, 120 h
MRC5 = experiment: Cytotoxicity against human MRC5 cells assessed as cell viability after 4 to 7 days by Alamar Blue staining based fluorometric analysis
Plasmodium falciparum = experiment: Antiparasitic activity against chloroquine-resistant erythrocytic stage of Plasmodium falciparum K1 infected in […] after 72 hrs by NBT staining based spectroscopic analysis; format: functional, organism-based; settings: K1, 72 h
[4] = Metabolic stability in human liver microsomes at 50 uM after 60 mins by LC-UV-MS analysis in the presence of NADPH-generating system; format: ADME; settings: read-out: Stability
Summary of the method: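 Test compound at 50 μM in pH 7.4 phosphate buffer with 2% DMSO, incubated at 37°C for 60 min with human liver microsomal protein and an NADPH-generating system. The reaction was then stopped, and parent drug and metabolites were measured by LC-UV-MS.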

Trypanosoma cruzi [5] = experiment: Potency index, ratio of benznidazole IC50 to compound IC50 for nifurtimox-sensitive amastigote stage of Trypanosoma cruzi tulahuen CL2 infected in human MRC5 cells; format: functional

SMILES | IC50 (Trypanosoma cruzi [1]) | selectivity ratio [2] | IC50 [3] | IC50 (Leishmania infantum) | IC50 (MRC5) | IC50 (Plasmodium falciparum) | remaining at 1 h, 50 µM [4] | Ratio IC50 (Trypanosoma cruzi [5])
O=C(O[C@@H](Cn1ccnc1)c1ccc(F)cc1)c1ccc(-c2ccccc2)cc1 | 1.8 µM | > 35.6 | > 64 µM | > 64 µM | > 64 µM | 2.3 µM |  | 
CC/C(=C(\c1ccccc1)c1ccc(OCCN(C)C)cc1)c1ccccc1 [TAMOXIFEN] |  |  |  |  | 10.9 µM |  |  | 
O=C(OC(Cn1ccnc1)c1ccc(Cl)cc1)N1CCN(C(=O)c2ccco2)CC1 (racemic) | 5.84 µM | > 10.9 | > 64 µM | > 64 µM | > 64 µM | 10.7 µM |  | 
O=C(OC(Cn1ccnc1)c1ccc(Cl)cc1)c1ccc(-c2ccccc2)cc1 (racemic) | 0.48 µM | 15 | 32.4 µM | 12.7 µM | 7.2 µM | 1.9 µM |  | 
O=C(OC(Cn1ccnc1)c1ccc(F)cc1)N1CCN(c2ccc([N+](=O)[O-])cc2)CC1 (racemic) | 1.68 µM | 9.2 | 27.2 µM | 27.2 µM | 15.5 µM | 2.6 µM |  | 
O=C(Nc1ccc(N2CCN(C(=O)c3ccco3)CC2)cc1)O[C@H](Cn1ccnc1)c1ccc(F)cc1 | 0.13 µM | 288 | > 64 µM | > 64 µM | 37.5 µM | 5.2 µM |  | 
O=C(Nc1ccc(N2CCN(C(=O)c3ccco3)CC2)cc1)OC(Cn1ccnc1)c1ccc(F)cc1 (racemic) | 0.79 µM | 33.4 | 32.9 µM | 28.9 µM | 26.4 µM | 4 µM | 99% | 
CCS(=O)(=O)N1CCN(c2ccc(NC(=O)OC(Cn3ccnc3)c3ccc(F)cc3)cc2)CC1 (racemic) | 0.04 µM | > 1600 | > 64 µM | 38 µM | > 64 µM | 17.2 µM | 99% | 50
O=C(Nc1ccc(N2CCN(C(=O)c3ccco3)CC2)cc1)O[C@@H](Cn1ccnc1)c1ccc(F)cc1 | 1.72 µM | 15.4 | > 64 µM | > 64 µM | 26.5 µM | 4 µM |  | 
O=C(OC(Cn1ccnc1)c1ccc(F)cc1)c1ccc(-c2ccccc2)cc1 (racemic) | 0.71 µM | 10.9 | 32.2 µM | 32.2 µM | 7.8 µM | 0.6 µM |  | 
O=C(O[C@H](Cn1ccnc1)c1ccc(F)cc1)c1ccc(-c2ccccc2)cc1 | 0.49 µM | 16.3 | 33.7 µM | 34.6 µM | 8 µM | 2 µM |  | 
O=C(O[C@H](Cn1ccnc1)c1ccc(Cl)cc1)N1CCN(c2ccc([N+](=O)[O-])cc2)CC1 | 1.32 µM | 6.4 | > 64 µM | 12.7 µM | 8.5 µM | 1.5 µM |  | 
CCCCCCCCCCCCCCCCOP(=O)([O-])OCC[N+](C)(C)C [MILTEFOSINE] |  |  |  | 10.4 µM |  |  |  | 
O=C(O[C@@H](Cn1ccnc1)c1ccc(Cl)cc1)c1ccc(-c2ccccc2)cc1 | 0.2 µM | 39 | 32.4 µM | > 64 µM | 7.8 µM | 2 µM |  | 
O=C(Cn1ccnc1[N+](=O)[O-])NCc1ccccc1 [BENZNIDAZOLE] | 1.95 µM |  |  |  |  |  |  | 
Cc1ccc(C(=O)Nc2ccc(S(=O)(=O)O)c3cc(S(=O)(=O)O)cc(S(=O)(=O)O)c23)cc1NC(=O)c1cccc(NC(=O)Nc2cccc(C(=O)Nc3cc(C(=O)Nc4ccc(S(=O)(=O)O)c5cc(S(=O)(=O)O)cc(S(=O)(=O)O)c45)ccc3C)c2)c1 [SURAMIN] |  |  | 0.02 µM |  |  |  |  | 
O=C(O[C@H](Cn1ccnc1)c1ccc(F)cc1)N1CCN(c2ccc([N+](=O)[O-])cc2)CC1 | 5.44 µM | 1.5 | > 64 µM | > 64 µM | 8.2 µM | 1.3 µM |  | 
O=C(O[C@H](Cn1ccnc1)c1ccc(Cl)cc1)c1ccc(-c2ccccc2)cc1 | 0.56 µM | 14.6 | 30.1 µM | 32 µM | 8.2 µM | 2.1 µM |  | 
O=C(OC(Cn1ccnc1)c1ccc(-c2ccccc2)cc1)c1ccc(-c2ccccc2)cc1 (racemic) | 2.72 µM | 3.2 | 29.1 µM | 8 µM | 8.8 µM | 7.7 µM |  | 
O=C(O[C@@H](Cn1ccnc1)c1ccc(Cl)cc1)N1CCN(c2ccc([N+](=O)[O-])cc2)CC1 | 1 µM | 8.7 | 32.2 µM | 12.7 µM | 8.7 µM | 2.2 µM |  | 
O=C(OC(Cn1ccnc1)c1ccc(Cl)cc1)N1CCN(c2ccc([N+](=O)[O-])cc2)CC1 (racemic) | 0.87 µM | 9.4 | 8 µM | 8 µM | 8.2 µM | 2.4 µM |  | 
O=C(O[C@@H](Cn1ccnc1)c1ccc(F)cc1)N1CCN(c2ccc([N+](=O)[O-])cc2)CC1 | 1.23 µM | 7 | 32.2 µM | 20.3 µM | 8.7 µM | 1.2 µM |  | 

Reference: ChEMBL document CHEMBL3779855, “In vitro screening of 2-(1H-imidazol-1-yl)-1-phenylethanol derivatives as antiprotozoal agents and docking studies on Trypanosoma cruzi CYP51” (Eur J Med Chem, 2016)
